Measurements from ChEMBL document CHEMBL1144865, “N-aminoimidazole derivatives inhibiting retroviral replication via a yet unidentified mode of action” (J Med Chem, 2003).
pIC50: −log10 of the molar value.

What was measured:
[1] = test system: Human immunodeficiency virus 2; experiment: Concentration required to inhibit the viral (HIV-2 ROD) cytopathic effect by 50% in MT-4 cells.; assay type: functional, organism-based, MT4
Outline: (§1)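 Virus-infected MT-4 cells cultured with serial compound dilutions; viability measured 5 days after infection by MTT tetrazolium colorimetric read-out. The value is the concentration protecting 50% of cells from viral cytopathic effect. Averages ± SD from at least two independent experiments. HIV-2 and SIV stocks came from infected MT-4 culture supernatants.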

[2] = test system: Simian immunodeficiency virus; experiment: Concentration required to inhibit the viral (SIV mac251) cytopathic effect by 50% in MT-4 cells.; assay type: functional, organism-based, MT4; outline: as §1
[3] = test system: Human immunodeficiency virus 1; experiment: Concentration required to inhibit the viral (HIV-1 IIIB strain) cytopathic effect by 50% in MT-4 cells.; assay type: functional, organism-based; conditions: Human immunodeficiency virus 1, MT4; outline: as §1
MT4 = experiment: Concentration that reduced the MT-4 cell viability by 50%.; assay type: functional, Homo sapiens
Outline: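 Mock-infected MT-4 cells, run in parallel with the antiviral assay, were exposed to compound. Viability on day 5 was read by MTT colorimetry. The value is the concentration lowering viability by 50%. Averages ± SD from at least two independent experiments.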

[4] = test system: Human immunodeficiency virus 1; experiment: Concentration required to inhibit the viral (HIV-1 NL4.3 strain) cytopathic effect by 50% in MT-4 cells.; assay type: functional, organism-based; conditions: Human immunodeficiency virus 1, MT4; outline: as §1
[5] = test system: Human immunodeficiency virus 1; experiment: Concentration required to inhibit the viral (HIV-1 NNRTI resistant strain) cytopathic effect by 50% in MT-4 cells.; assay type: functional, organism-based; conditions: Human immunodeficiency virus 1, MT4
Outline: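 MT-4 cells infected with HIV-1(III_B)-derived strain S0561945 (K103N + Y181C RT mutations, NNRTI-resistant). Cultured with varying compound concentrations; viability read on day 5 post-infection by MTT tetrazolium colorimetry. Value is the concentration giving 50% protection against virus-induced cytopathic effect. Cytotoxicity measured in parallel on mock-infected cells at day 5. Averages ± SD from at least two independent experiments.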

[6] = Human immunodeficiency virus 2, MT4
[7] = Simian immunodeficiency virus, mac251, MT4

| Compound | pIC50 [1, 6] | pIC50 [2, 7] | pIC50 [3] | pIC50 [4] | pIC50 ([1]; mt4) | pIC50 ([2]; mt4) | CC50 (MT4; Homo sapiens, MT4) [µM] | pIC50 [5] | CC50 (MT4) [µM] |
| --- | --- | --- | --- | --- | --- | --- | --- | --- | --- |
| CC1N=C(S)N(Nc2cccc([N+](=O)[O-])c2)C1c1ccccc1 (configuration not stated) | < 4.32 | 5.12 | 5.14 | 4.95 |  |  | 48.3 | 4.37 |  |
| CCc1ccc(NN2C(S)=NC(C)C2c2ccccc2)cc1 (configuration not stated) | < 4.46 | < 4.46 | < 4.46 | < 4.46 |  |  | 34.5 |  |  |
| Cc1ncn(Nc2ccccc2)c1C | < 3.45 | < 3.45 | < 3.45 | < 3.45 |  |  | 351 |  |  |
| Cc1nc(S)n(Nc2ccc(Cl)cc2)c1-c1ccccc1 | < 3.87 | < 3.87 | < 3.87 | < 3.87 |  |  | 134 |  |  |
| Cc1cccc(Nn2cnc(C)c2C)c1 | < 3.51 | < 3.51 | < 3.51 | < 3.51 |  |  | 312 |  |  |
| COC(=O)c1cccc(-c2c(C)ncn2Nc2cccc(Cl)c2)c1 | < 4.48 | < 4.48 | < 4.48 | < 4.48 |  |  | 33.1 |  |  |
| Cc1cccc(Nn2cnc(C)c2-c2cccc(C(N)=O)c2)c1 | < 3.79 | < 3.79 | < 3.79 | < 3.79 |  |  | 162 |  |  |
| CC1N=C(S)N(Nc2cccc(Br)c2)C1c1ccccc1 (configuration not stated) | < 4.35 | 5.57 | 5.00 | 5.34 |  |  | 44.2 | 5.24 |  |
| SC1=NC(c2ccccc2)C(c2ccccc2)N1Nc1cccc(Cl)c1 (configuration not stated) | < 4.44 | < 4.44 | < 4.44 | < 4.44 |  |  | 36.3 | < 4.44 |  |
| CCC1N=C(S)N(Nc2cccc(C)c2)C1c1ccccc1 (configuration not stated) | < 4.27 | < 4.27 | 4.75 | 4.89 |  |  | 53.6 | ≤ 4.27 |  |
| Cc1nc(S)n(Nc2cccc3ccccc23)c1-c1ccccc1 | 5.29 | 5.33 | 5.26 | 5.18 |  |  | 32 | 4.92 |  |
| Clc1cccc(Nn2cnc3c2CCCC3)c1 |  |  |  |  | < 4.17 | < 4.17 |  |  | 67.3 |
| CSc1nc(C)c(-c2ccccc2)n1Nc1cccc(Cl)c1 | < 4.38 | < 4.38 | < 4.38 | < 4.38 |  |  | 42.1 |  |  |
| Cc1cc(C)cc(Nn2cnc(C)c2-c2ccccc2)c1 | < 4.69 | < 4.69 |  |  |  |  | 20.4 |  |  |
| Cc1cccc(NN2C(S)=NC(C(C)C)C2c2ccccc2)c1 (configuration not stated) | < 4.37 | < 4.37 | < 4.37 | < 4.37 |  |  | 42.6 | < 4.37 |  |

Second part, led by results:

| pIC50 [1, 6] | pIC50 [2, 7] | pIC50 [3] | pIC50 [4] | pIC50 ([1]; mt4) | pIC50 ([2]; mt4) | Compound | CC50 (MT4; Homo sapiens, MT4) [µM] | pIC50 [5] | CC50 (MT4) [µM] |
| --- | --- | --- | --- | --- | --- | --- | --- | --- | --- |
| < 4.38 | < 4.38 | < 4.38 | < 4.38 |  |  | CC1N=C(S)N(Nc2cccc(Cl)c2)C1c1cccc(C(N)=O)c1 (configuration not stated) | 42.2 |  |  |
| < 3.97 | < 3.97 | < 3.97 | < 3.97 |  |  | COC(=O)c1c(C)ncn1Nc1cccc(Cl)c1 | 107 |  |  |
| < 3.58 | < 3.58 | < 3.58 | < 3.58 |  |  | CC1N=C(S)N(Nc2cccc(Cl)c2)C1C(=O)O (configuration not stated) | 266 |  |  |
| < 3.73 | < 3.73 | < 3.73 | < 3.73 |  |  | Cc1cccc(NN2C(S)=NC(C)C2c2cccc(C(=O)O)c2)c1 (configuration not stated) | 187 |  |  |
| < 3.90 | < 3.90 | < 3.90 | < 3.90 |  |  | SC1=NC2CCCCC2N1Nc1cccc(Cl)c1 (configuration not stated) | 126 |  |  |
| < 4.30 | < 4.30 | < 4.30 | < 4.30 |  |  | Cc1c(-c2ccccc2)nc(S)n1Nc1cccc(Cl)c1 | 50 |  |  |
| < 3.59 | < 3.59 | < 3.59 | < 3.59 |  |  | CC1N=C(S)N(Nc2cccc(Cl)c2)C1C (configuration not stated) | 259 |  |  |
| < 3.79 | < 3.79 | < 3.79 | < 3.79 |  |  | Cc1ncn(Nc2cccc(Cl)c2)c1-c1cccc(C(=O)O)c1 | 161 |  |  |
| < 3.83 | < 3.83 | < 3.83 | < 3.83 |  |  | CC1N=C(S)N(Nc2cc(Cl)ccc2Cl)C1c1ccccc1 (configuration not stated) | 147 |  |  |
| < 3.92 | < 3.92 | < 3.92 | < 3.92 |  |  | CC1N=C(S)N(Nc2cccc(Cl)c2)C1c1cccc(C(=O)O)c1 (configuration not stated) | 120 |  |  |
